Laboratory results taken from ChEMBL document CHEMBL3351863, “Optimization of 2-phenyl-pyrimidine-4-carboxamides towards potent, orally bioavailable and selective P2Y(12) antagonists for inhibition of platelet aggregation” (Bioorg Med Chem Lett, 2014).

Biological target: P2Y purinoceptor 12 (Homo sapiens, UniProt Q9H244)
Assay: Displacement of [3H]-2-methyl-thio-adenosine 5'-diphosphate from human recombinant P2Y12 expressed in CHO cell membranes by scintillation counting method
Conditions: not given; call rule not given here
Method in brief: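 CHO cells expressing recombinant P2Y₁₂ receptors, incubated with tritium-labeled 2-methyl-thio-adenosine 5'-diphosphate plus test compound; IC₅₀ from displacement curves, each point in triplicate; reference compound run with every compound set, and set re-analyzed if its IC₅₀ fell outside pre-set 95% confidence interval.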

P2Y purinoceptor 12, sequence (Q9H244 whole entry): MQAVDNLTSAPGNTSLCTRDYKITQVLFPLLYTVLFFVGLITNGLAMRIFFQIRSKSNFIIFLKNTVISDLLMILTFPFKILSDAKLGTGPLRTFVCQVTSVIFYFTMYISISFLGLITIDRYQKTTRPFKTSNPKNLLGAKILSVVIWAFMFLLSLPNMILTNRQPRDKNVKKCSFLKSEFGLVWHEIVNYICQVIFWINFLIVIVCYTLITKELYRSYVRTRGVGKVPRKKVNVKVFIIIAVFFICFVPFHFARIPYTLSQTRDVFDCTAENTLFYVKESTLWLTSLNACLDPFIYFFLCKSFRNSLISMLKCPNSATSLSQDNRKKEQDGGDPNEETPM

| Structure (SMILES) | IC50 |
| --- | --- |
| CCOC(=O)N1CCN(C(=O)[C@H](CCC(=O)O)NC(=O)c2cc(N3CCN(C)CC3)nc(-c3ccccc3)n2)CC1 | 0.046 µM |
| CCOC(=O)N1CCN(C(=O)[C@H](CCC(=O)O)NC(=O)c2cc(C(C)(C)O)nc(-c3ccccc3)n2)CC1 | 0.035 µM |

Tested on: Platelet
Assay: Inhibition of ADP-induced platelet aggregation in human platelet rich plasma assessed as remaining activity at 500 nM by in-vitro light transmission aggregometry assay
Assay type: functional
Conditions: not given
Method in brief: (§1)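 Light transmission aggregometry in human platelet-rich plasma; compound incubated, aggregation triggered with 3 µM ADP; remaining activity (RA) recorded at a single compound level (1000, 500 or 100 nM).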

| Structure (SMILES) | Activity |
| --- | --- |
| CCOC(=O)N1CCN(C(=O)[C@H](CCC(=O)O)NC(=O)c2cc(N3CCN(C)CC3)nc(-c3ccccc3)n2)CC1 | <30% |
| CCOC(=O)N1CCN(C(=O)[C@H](CCC(=O)O)NC(=O)c2cc(C(C)(C)O)nc(-c3ccccc3)n2)CC1 | <30% |

Tested on: Platelet
Assay: Inhibition of ADP-induced platelet aggregation in human platelet rich plasma assessed as remaining activity at 100 nM by in-vitro light transmission aggregometry assay
Assay type: functional
Conditions: not given
Method in brief: as §1

| Structure (SMILES) | Activity |
| --- | --- |
| CCOC(=O)N1CCN(C(=O)[C@H](CCC(=O)O)NC(=O)c2cc(N3CCN(C)CC3)nc(-c3ccccc3)n2)CC1 | <70% |
| CCOC(=O)N1CCN(C(=O)[C@H](CCC(=O)O)NC(=O)c2cc(C(C)(C)O)nc(-c3ccccc3)n2)CC1 | <70% |

Tested on: Platelet
Assay: Inhibition of ADP-induced platelet aggregation in human platelet rich plasma by in-vitro light transmission aggregometry assay
Assay type: functional
Conditions: Homo sapiens, Platelet, Plasma
Method in brief: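 Human platelet-rich plasma incubated with compound, aggregation induced by 3 µM ADP and read by light transmission aggregometry; IC₅₀ derived from concentration–response curve.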

| Structure (SMILES) | IC50 |
| --- | --- |
| CCOC(=O)N1CCN(C(=O)[C@H](CCC(=O)O)NC(=O)c2cc(C(C)(C)O)nc(-c3ccccc3)n2)CC1 | 0.118 µM |

Tested on: not listed separately
Assay: Potency shift, ratio of IC50 for inhibition of ADP-induced platelet aggregation in human platelet rich plasma to IC50 for displacement of [3H]-2-methyl-thio-adenosine 5'-diphosphate from human recombinant P2Y12 expressed in CHO cell membranes
Conditions: not given

| Structure (SMILES) | Ratio IC50 |
| --- | --- |
| CCOC(=O)N1CCN(C(=O)[C@H](CCC(=O)O)NC(=O)c2cc(C(C)(C)O)nc(-c3ccccc3)n2)CC1 | 3.4 |

Tested on: not listed separately
Assay: Solubility in neutral pH
Assay type: physicochemical
Conditions: not given

| Structure (SMILES) | solubility |
| --- | --- |
| CCOC(=O)N1CCN(C(=O)[C@H](CCC(=O)O)NC(=O)c2cc(N3CCN(C)CC3)nc(-c3ccccc3)n2)CC1 | soluble |
| CCOC(=O)N1CCN(C(=O)[C@H](CCC(=O)O)NC(=O)c2cc(C(C)(C)O)nc(-c3ccccc3)n2)CC1 | soluble |

Tested on: not listed separately
Assay: Solubility in basic pH
Assay type: physicochemical
Conditions: not given

| Structure (SMILES) | solubility |
| --- | --- |
| CCOC(=O)N1CCN(C(=O)[C@H](CCC(=O)O)NC(=O)c2cc(N3CCN(C)CC3)nc(-c3ccccc3)n2)CC1 | soluble |
| CCOC(=O)N1CCN(C(=O)[C@H](CCC(=O)O)NC(=O)c2cc(C(C)(C)O)nc(-c3ccccc3)n2)CC1 | soluble |

Biological target: T1, Cytochrome P450 3A4 (Homo sapiens, UniProt P08684)
T1 sequence (P08684 whole entry): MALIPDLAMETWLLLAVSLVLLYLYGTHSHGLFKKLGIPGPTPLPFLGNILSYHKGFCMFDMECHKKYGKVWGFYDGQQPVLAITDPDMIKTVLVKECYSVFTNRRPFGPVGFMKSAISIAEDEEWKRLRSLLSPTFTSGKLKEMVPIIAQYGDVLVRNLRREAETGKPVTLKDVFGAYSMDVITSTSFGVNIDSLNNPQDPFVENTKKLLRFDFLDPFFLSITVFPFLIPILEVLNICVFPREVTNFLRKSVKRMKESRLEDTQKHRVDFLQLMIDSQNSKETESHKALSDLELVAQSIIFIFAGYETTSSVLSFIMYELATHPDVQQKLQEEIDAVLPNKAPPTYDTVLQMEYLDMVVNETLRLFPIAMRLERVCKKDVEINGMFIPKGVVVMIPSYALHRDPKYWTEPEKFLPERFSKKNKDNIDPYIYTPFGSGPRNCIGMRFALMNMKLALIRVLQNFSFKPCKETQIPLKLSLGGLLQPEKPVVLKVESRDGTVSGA
Assay: Inhibition of CYP3A4 in human liver microsomes assessed as reduction in midazolam 1'-hydroxylation
Assay type: ADME
Conditions: not given

| Structure (SMILES) | inhibition (INH) |
| --- | --- |
| CCOC(=O)N1CCN(C(=O)[C@H](CCC(=O)O)NC(=O)c2cc(N3CCN(C)CC3)nc(-c3ccccc3)n2)CC1 | Not Active |
| CCOC(=O)N1CCN(C(=O)[C@H](CCC(=O)O)NC(=O)c2cc(C(C)(C)O)nc(-c3ccccc3)n2)CC1 | Not Active |

Biological target: T1, Cytochrome P450 3A4
Assay: Inhibition of CYP3A4 in human liver microsomes assessed as reduction in testosterone 6beta-hydroxylation
Assay type: ADME
Conditions: not given

| Structure (SMILES) | inhibition (INH) |
| --- | --- |
| CCOC(=O)N1CCN(C(=O)[C@H](CCC(=O)O)NC(=O)c2cc(N3CCN(C)CC3)nc(-c3ccccc3)n2)CC1 | Not Active |
| CCOC(=O)N1CCN(C(=O)[C@H](CCC(=O)O)NC(=O)c2cc(C(C)(C)O)nc(-c3ccccc3)n2)CC1 | Not Active |

Biological target: Cytochrome P450 2D6 (Homo sapiens, UniProt P10635)
Sequence (P10635 whole entry): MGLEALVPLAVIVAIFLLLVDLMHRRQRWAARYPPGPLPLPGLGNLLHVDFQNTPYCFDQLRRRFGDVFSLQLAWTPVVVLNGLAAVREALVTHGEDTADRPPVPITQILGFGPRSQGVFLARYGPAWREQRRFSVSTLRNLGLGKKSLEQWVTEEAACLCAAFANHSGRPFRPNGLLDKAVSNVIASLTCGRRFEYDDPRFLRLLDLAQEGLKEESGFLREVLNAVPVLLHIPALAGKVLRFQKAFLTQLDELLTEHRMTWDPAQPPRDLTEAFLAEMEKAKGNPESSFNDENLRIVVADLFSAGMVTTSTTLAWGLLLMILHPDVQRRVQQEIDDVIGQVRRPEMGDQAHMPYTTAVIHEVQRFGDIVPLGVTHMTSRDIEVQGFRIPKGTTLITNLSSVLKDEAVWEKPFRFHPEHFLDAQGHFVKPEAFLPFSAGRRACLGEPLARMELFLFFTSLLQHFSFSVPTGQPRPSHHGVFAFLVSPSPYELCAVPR
Assay: Inhibition of CYP2D6 in human liver microsomes assessed as reduction in dextromethorphan-O demethylation
Assay type: ADME
Conditions: not given

| Structure (SMILES) | inhibition (INH) |
| --- | --- |
| CCOC(=O)N1CCN(C(=O)[C@H](CCC(=O)O)NC(=O)c2cc(N3CCN(C)CC3)nc(-c3ccccc3)n2)CC1 | Not Active |
| CCOC(=O)N1CCN(C(=O)[C@H](CCC(=O)O)NC(=O)c2cc(C(C)(C)O)nc(-c3ccccc3)n2)CC1 | Not Active |

Biological target: Cytochrome P450 2C9 (Homo sapiens, UniProt P11712)
Sequence (P11712 whole entry): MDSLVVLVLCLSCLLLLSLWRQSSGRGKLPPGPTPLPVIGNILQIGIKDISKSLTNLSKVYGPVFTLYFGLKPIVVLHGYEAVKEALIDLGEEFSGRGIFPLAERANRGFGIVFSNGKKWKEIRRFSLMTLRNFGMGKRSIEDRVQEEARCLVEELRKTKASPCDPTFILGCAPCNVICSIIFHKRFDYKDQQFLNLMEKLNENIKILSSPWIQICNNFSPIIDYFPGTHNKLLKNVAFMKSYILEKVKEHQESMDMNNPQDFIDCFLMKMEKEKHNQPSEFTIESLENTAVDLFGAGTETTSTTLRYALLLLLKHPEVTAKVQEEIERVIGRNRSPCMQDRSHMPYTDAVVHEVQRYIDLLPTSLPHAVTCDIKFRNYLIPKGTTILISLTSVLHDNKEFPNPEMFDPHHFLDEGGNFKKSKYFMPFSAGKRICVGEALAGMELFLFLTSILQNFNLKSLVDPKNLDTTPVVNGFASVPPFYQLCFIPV
Assay: Inhibition of CYP2C9 in human liver microsomes assessed as reduction in diclofenac 4'-hydroxylation
Assay type: ADME
Conditions: not given

| Structure (SMILES) | inhibition (INH) |
| --- | --- |
| CCOC(=O)N1CCN(C(=O)[C@H](CCC(=O)O)NC(=O)c2cc(N3CCN(C)CC3)nc(-c3ccccc3)n2)CC1 | Not Active |
| CCOC(=O)N1CCN(C(=O)[C@H](CCC(=O)O)NC(=O)c2cc(C(C)(C)O)nc(-c3ccccc3)n2)CC1 | Not Active |

Tested on: Liver microsome
Assay: Metabolic stability assay in human liver microsomes assessed as parent drug disappearance at 1 uM after 20 mins by HPLC and mass spectrometry method
Assay type: ADME
Conditions: not given

| Structure (SMILES) | Stability |
| --- | --- |
| CCOC(=O)N1CCN(C(=O)[C@H](CCC(=O)O)NC(=O)c2cc(N3CCN(C)CC3)nc(-c3ccccc3)n2)CC1 | Stable |
| CCOC(=O)N1CCN(C(=O)[C@H](CCC(=O)O)NC(=O)c2cc(C(C)(C)O)nc(-c3ccccc3)n2)CC1 | Stable |

Tested on: Liver microsome
Assay: Metabolic stability assay in rat liver microsomes assessed as parent drug disappearance at 1 uM after 20 mins by HPLC and mass spectrometry method
Assay type: ADME
Conditions: not given

| Structure (SMILES) | Stability |
| --- | --- |
| CCOC(=O)N1CCN(C(=O)[C@H](CCC(=O)O)NC(=O)c2cc(N3CCN(C)CC3)nc(-c3ccccc3)n2)CC1 | Stable |
| CCOC(=O)N1CCN(C(=O)[C@H](CCC(=O)O)NC(=O)c2cc(C(C)(C)O)nc(-c3ccccc3)n2)CC1 | Stable |

Biological target: Voltage-gated inwardly rectifying potassium channel KCNH2 (Homo sapiens, UniProt Q12809)
Sequence (Q12809 whole entry): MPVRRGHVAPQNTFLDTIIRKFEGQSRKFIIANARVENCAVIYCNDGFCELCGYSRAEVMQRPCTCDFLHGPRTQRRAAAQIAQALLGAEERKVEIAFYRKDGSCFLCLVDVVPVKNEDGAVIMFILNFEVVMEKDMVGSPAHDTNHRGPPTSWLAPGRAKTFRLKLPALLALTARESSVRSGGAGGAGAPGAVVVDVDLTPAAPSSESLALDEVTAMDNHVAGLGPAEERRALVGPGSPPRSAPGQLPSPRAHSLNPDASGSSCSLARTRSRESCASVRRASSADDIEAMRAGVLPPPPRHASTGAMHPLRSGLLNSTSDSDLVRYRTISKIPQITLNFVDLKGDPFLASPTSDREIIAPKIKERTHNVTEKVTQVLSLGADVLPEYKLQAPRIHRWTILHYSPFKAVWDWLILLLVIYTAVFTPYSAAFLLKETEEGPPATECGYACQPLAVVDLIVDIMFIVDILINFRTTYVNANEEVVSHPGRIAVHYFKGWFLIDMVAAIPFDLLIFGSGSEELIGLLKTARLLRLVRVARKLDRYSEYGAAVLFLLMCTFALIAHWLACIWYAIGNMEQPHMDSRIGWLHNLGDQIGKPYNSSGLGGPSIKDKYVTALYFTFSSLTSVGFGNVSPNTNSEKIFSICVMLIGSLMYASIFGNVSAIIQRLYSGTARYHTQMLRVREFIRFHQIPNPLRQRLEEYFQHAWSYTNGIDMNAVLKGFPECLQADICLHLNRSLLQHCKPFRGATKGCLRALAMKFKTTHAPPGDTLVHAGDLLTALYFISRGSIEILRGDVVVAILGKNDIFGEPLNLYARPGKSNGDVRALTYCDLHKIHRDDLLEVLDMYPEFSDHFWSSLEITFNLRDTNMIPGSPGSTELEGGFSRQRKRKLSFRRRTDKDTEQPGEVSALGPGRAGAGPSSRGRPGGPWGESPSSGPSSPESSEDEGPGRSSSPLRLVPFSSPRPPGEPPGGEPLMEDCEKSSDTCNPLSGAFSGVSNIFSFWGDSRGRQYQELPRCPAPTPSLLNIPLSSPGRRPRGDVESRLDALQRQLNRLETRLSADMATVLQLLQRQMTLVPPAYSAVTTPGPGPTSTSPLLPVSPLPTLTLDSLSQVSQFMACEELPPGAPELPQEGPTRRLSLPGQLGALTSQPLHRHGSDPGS
Assay: Inhibition of human ERG expressed in HEK cells by patch-clamp assay
Assay type: cell-based
Conditions: hek293

| Structure (SMILES) | inhibition (INH) |
| --- | --- |
| CCOC(=O)N1CCN(C(=O)[C@H](CCC(=O)O)NC(=O)c2cc(N3CCN(C)CC3)nc(-c3ccccc3)n2)CC1 | Not Active |
| CCOC(=O)N1CCN(C(=O)[C@H](CCC(=O)O)NC(=O)c2cc(C(C)(C)O)nc(-c3ccccc3)n2)CC1 | Not Active |

Tested on: not listed separately
Assay: Clearance in Wistar rat at 1 mg/kg, iv
Assay type: ADME, organism-based
Set-up: dose 1 mg/kg, route intravenous
Conditions: in vivo
Method in brief: (§2)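 Rats dosed by iv infusion at 1 mg/kg (n = 2) or orally at 10 mg/kg (n = 3); plasma levels measured, limit of quantification ca. 1 ng/mL.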

| Structure (SMILES) | clearance |
| --- | --- |
| CCOC(=O)N1CCN(C(=O)[C@H](CCC(=O)O)NC(=O)c2cc(N3CCN(C)CC3)nc(-c3ccccc3)n2)CC1 | 2.94 L/h/kg |

Tested on: not listed separately
Assay: Volume of distribution at steady state in Wistar rat at 1 mg/kg, iv or 10 mg/kg, po
Assay type: ADME, organism-based
Conditions: in vivo, read-out: Vdss
Method in brief: as §2

| Structure (SMILES) | Vd |
| --- | --- |
| CCOC(=O)N1CCN(C(=O)[C@H](CCC(=O)O)NC(=O)c2cc(N3CCN(C)CC3)nc(-c3ccccc3)n2)CC1 | 0.8 L/kg |

Tested on: not listed separately
Assay: Half life in Wistar rat at 1 mg/kg, iv or 10 mg/kg, po
Assay type: ADME, organism-based
Conditions: in vivo
Method in brief: as §2

| Structure (SMILES) | half-life |
| --- | --- |
| CCOC(=O)N1CCN(C(=O)[C@H](CCC(=O)O)NC(=O)c2cc(N3CCN(C)CC3)nc(-c3ccccc3)n2)CC1 | 18 min |

Tested on: not listed separately
Assay: AUC in Wistar rat at 10 mg/kg, po
Assay type: ADME, organism-based, Plasma
Set-up: dose 10 mg/kg, route oral
Conditions: Wistar, plasma
Method in brief: as §2

| Structure (SMILES) | AUC |
| --- | --- |
| CCOC(=O)N1CCN(C(=O)[C@H](CCC(=O)O)NC(=O)c2cc(N3CCN(C)CC3)nc(-c3ccccc3)n2)CC1 | 164 nM·h |
| CCOC(=O)N1CCN(C(=O)[C@H](CCC(=O)O)NC(=O)c2cc(C(C)(C)O)nc(-c3ccccc3)n2)CC1 | 109 nM·h |

Tested on: not listed separately
Assay: Cmax in Wistar rat at 10 mg/kg, po
Assay type: ADME, organism-based
Set-up: dose 10 mg/kg, route oral
Conditions: Wistar, in vivo
Method in brief: as §2

| Structure (SMILES) | Cmax |
| --- | --- |
| CCOC(=O)N1CCN(C(=O)[C@H](CCC(=O)O)NC(=O)c2cc(N3CCN(C)CC3)nc(-c3ccccc3)n2)CC1 | 0.192 µM |
| CCOC(=O)N1CCN(C(=O)[C@H](CCC(=O)O)NC(=O)c2cc(C(C)(C)O)nc(-c3ccccc3)n2)CC1 | 0.0561 µM |

Tested on: not listed separately
Assay: Oral bioavailability in Wistar rat at 10 mg/kg
Assay type: ADME, organism-based
Conditions: Wistar, in vivo
Method in brief: as §2

| Structure (SMILES) | bioavailability |
| --- | --- |
| CCOC(=O)N1CCN(C(=O)[C@H](CCC(=O)O)NC(=O)c2cc(N3CCN(C)CC3)nc(-c3ccccc3)n2)CC1 | 3% |
